We go through six molecules from ChEMBL document CHEMBL1136138, “HIV protease inhibitors with picomolar potency against PI-Resistant HIV-1 by extension of the P3 substituent” (Bioorg Med Chem Lett, 2003).

For orientation: pIC50 means the negative decadic logarithm of the IC50, by convention in mol/L. The term AUC denotes concentration integrated over time. By bioavailability is commonly meant dose-corrected exposure relative to a reference, in per cent. One may read the CLint scaled as a measure of how fast metabolising enzymes remove a compound, apart from limits set by blood flow. As a reminder, the Cmax is the highest concentration seen after dosing. A word on the half-life: it is the time needed for the level to fall by half in the phase considered.

pIC50: −log10 of the molar value. Bounds are passed on as bounds.

Data set [1] deals with T1, Human immunodeficiency virus type 1 protease (Human immunodeficiency virus 1, UniProt Q72874). Description: Inhibitory activity against HIV-1 Protease from wild-type NL4-3 virus.
Data set [2] can be described thus: (§1) Area under curve was determine after peroral administration at 5 mpk in dog. To be noted: in vivo, po, 5 mg/kg. Type of data set: ADME, organism-based, Canis lupus familiaris.
Data set [3] has as its system MT4. The data set can be described thus: Compound was tested for their ability to inhibit spread of PI-resistant HIV-1 (strain V-60C) viral infection in MT-4 human T-lymphoidcell. The format is functional. To be noted: read-out: CIC95. An outline of the steps:
(§2)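 Spread of infection was measured in MT4 human T-lymphoid cells infected with viral constructs derived from the resistant clinical strains. The value is CIC95, the concentration that inhibits 95% of viral spread. "≤" and "≥" values are the lowest and highest concentrations tested.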

The nature of data set [4]: Oral bioavailability in dog (dose 5 mg/kg). Type of data set: ADME, organism-based, Canis lupus familiaris. To be noted: in vivo.
The next data set has as its target Cytochrome P450 3A4 (Homo sapiens, UniProt P08684). The data set can be described thus: In vitro inhibition of human liver microsome Cytochrome P450 3A4. (Liver microsomes are vesicles of endoplasmic reticulum, rich in cytochrome P450 enzymes.)
The target in another data set is Cytochrome P450 2D6 (Homo sapiens, UniProt P10635). The data set can be described thus: In vitro inhibition of human liver microsome Cytochrome P450 2D6. The format is ADME, microsomes.
Data set [5] can be described thus: In vitro intrinsic clearance in human liver microsome. Type of data set: ADME. To be noted: liver microsomes.
Data set [6] relates to MT4. The data set can be described thus: Compound was tested for their ability to inhibit spread of PI-resistant HIV-1 (strain K-60C) viral infection in MT-4 human T-lymphoidcell. The format is functional. The following applies: read-out: CIC95. An outline of the steps:
as §2

Data set [7] deals with MT4. Description: Compound was tested for their ability to inhibit spread of wild-type NL4-3 viral infection in MT-4 human T-lymphoidcell. Type of data set: functional. To be noted: read-out: CIC95. In a few lines: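 Viral spread assay in MT4 human T-lymphoid cells infected with a viral construct derived from wild-type NL4-3. The read-out is CIC95, the concentration that blocks 95% of the spread of infection. Values marked ≤ or ≥ are the lowest or highest concentrations tested.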

Data set [8] concerns the target T1, Human immunodeficiency virus type 1 protease. Description: Inhibitory activity against HIV-1 Protease from PI-resistant HIV-1 (strain K-60C).
Data set [9] is described as follows: Cmax was determine after peroral administration at 5 mg/kg in dog. The format is ADME, organism-based, Canis lupus familiaris. Details: dose 5 mg/kg, route oral. To be noted: in vivo, po.
Data set [10] relates to MT4. Description: Compound was tested for their ability to inhibit spread of PI-resistant HIV-1 (strain Q-18C) viral infection in MT-4 human T-lymphoidcell. The format is functional. The following applies: read-out: CIC95. An outline of the steps: as §2
Data set [11] is described as follows: Plasma clearance after peroral administration at 5 mg/kg in dog. The format is ADME, organism-based, Canis lupus familiaris. Details: dose 5 mg/kg, route oral. To be noted: po, read-out: Clp.
A further data set deals with Cytochrome P450 2C9 (Homo sapiens, UniProt P11712). The data set can be described thus: In vitro inhibition of human liver microsome Cytochrome P450 2C9. The format is ADME, microsomes.
Data set [12] deals with T1, Human immunodeficiency virus type 1 protease. The data set can be described thus: Inhibitory activity against HIV-1 Protease from PI-resistant HIV-1 (strain Q-18C).
A short description of data set [13]: Half life period was determine after peroral administration at 5 mpk in dog. The following applies: in vivo, po, 5 mg/kg. The format is ADME, organism-based, Canis lupus familiaris.
Data set [14] has as its target T1, Human immunodeficiency virus type 1 protease. Description: Inhibitory activity against HIV-1 Protease from PI-resistant HIV-1 (strain V-18C).
Data set [15] concerns Canis familiaris. Description: (§3) Area under curve was determine after peroral administration at 10 mpk in dog. The format is ADME, organism-based, Canis lupus familiaris. The following applies: in vivo, po, 10 mg/kg.
Data set [16] is described as follows: Oral bioavailability in dog (dose 10 mg/kg). Type of data set: ADME, organism-based, Canis lupus familiaris. To be noted: in vivo.
Data set [17] is described as follows: Half life period was determine after peroral administration at 10 mpk in dog. The format is ADME, organism-based, Canis lupus familiaris. The following applies: in vivo, po, 10 mg/kg.
A short description of data set [18]: Cmax was determine after peroral administration at 10 mpk in dog. To be noted: in vivo, po, 10 mg/kg. Type of data set: ADME, organism-based, Canis lupus familiaris. Also on record: dose 10 mpk, route oral.
For data set [19], the system named is Canis familiaris. The data set can be described thus: (§4) Plasma clearance after peroral administration at 10 mpk in dog. The format is ADME, organism-based, Canis lupus familiaris. To be noted: in vivo, po, 10 mg/kg.
Data set [20] concerns Canis familiaris. Described as §1. The format is ADME, organism-based, Canis lupus familiaris. The following applies: in vivo, po, 5 mg/kg.
The nature of data set [21]: Oral bioavailability after peroral administration at 5 mpk in Dog. Type of data set: ADME, organism-based, Canis lupus familiaris. The following applies: in vivo, 5 mg/kg.
Data set [22] can be described thus: Cmax was determine after peroral administration at 10 mpk in Rhesus. Type of data set: ADME, organism-based. Also on record: dose 10 mpk, route oral. To be noted: cercopithecidae, in vivo, po, 10 mg/kg.
The nature of data set [23]: Half life period was determine after peroral administration at 10 mpk in Rhesus. Type of data set: ADME, organism-based. The following applies: cercopithecidae, in vivo, po, 10 mg/kg.
The nature of data set [24]: Area under curve was determine after peroral administration at 10 mpk in Rhesus. To be noted: cercopithecidae, in vivo, po, 10 mg/kg. Type of data set: ADME.
Data set [25] is described as follows: Cmax was determine after peroral administration at 5 mpk in dog. Type of data set: ADME, organism-based, Canis lupus familiaris. Also on record: dose 5 mpk, route oral. To be noted: in vivo, po, 5 mg/kg.
Data set [26] can be described thus: Oral bioavailability in Rhesus monkey (dose 10 mg/kg p.o.). The following applies: in vivo. Type of data set: ADME, organism-based, Macaca mulatta.
Data set [27] in a line: Plasma clearance after peroral administration at 10 mpk in Rhesus. Type of data set: ADME, organism-based. To be noted: cercopithecidae, po, 10 mg/kg, read-out: Clp.
Data set [28] has as its system Canis familiaris. Description: Plasma clearance after peroral administration at 5 mpk in dog. The format is ADME, organism-based, Canis lupus familiaris. To be noted: in vivo, po, 5 mg/kg.
In data set [29] the test system is MT4. Description: Compound was testedm for their ability to inhibit spread of PI-resistant HIV-1 (strain V-60C) viral infection in MT-4 human T-lymphoidcell. The format is functional. The following applies: read-out: CIC95. In a few lines: as §2
Data set [30] in a line: as §3. The format is ADME, organism-based, Canis lupus familiaris. To be noted: in vivo, po, 10 mg/kg.
A short description of data set [31]: as §4. The following applies: plasma, po, 10 mg/kg, read-out: Clp. Type of data set: ADME, organism-based, Canis lupus familiaris.

Sequence of Cytochrome P450 2C9 (P11712 whole entry): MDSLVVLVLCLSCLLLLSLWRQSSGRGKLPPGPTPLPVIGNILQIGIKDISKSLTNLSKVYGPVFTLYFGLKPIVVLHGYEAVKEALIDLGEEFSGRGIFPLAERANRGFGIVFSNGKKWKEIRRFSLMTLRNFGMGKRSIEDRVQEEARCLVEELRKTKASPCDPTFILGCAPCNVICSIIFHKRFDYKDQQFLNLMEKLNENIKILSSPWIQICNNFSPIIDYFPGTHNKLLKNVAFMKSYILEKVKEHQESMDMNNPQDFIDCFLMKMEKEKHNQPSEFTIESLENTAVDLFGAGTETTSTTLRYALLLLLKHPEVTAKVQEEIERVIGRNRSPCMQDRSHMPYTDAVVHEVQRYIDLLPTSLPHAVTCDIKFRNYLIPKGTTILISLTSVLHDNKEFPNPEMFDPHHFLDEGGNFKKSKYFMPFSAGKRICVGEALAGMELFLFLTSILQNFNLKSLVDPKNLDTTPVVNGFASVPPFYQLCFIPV
Sequence of Cytochrome P450 3A4 (P08684 whole entry): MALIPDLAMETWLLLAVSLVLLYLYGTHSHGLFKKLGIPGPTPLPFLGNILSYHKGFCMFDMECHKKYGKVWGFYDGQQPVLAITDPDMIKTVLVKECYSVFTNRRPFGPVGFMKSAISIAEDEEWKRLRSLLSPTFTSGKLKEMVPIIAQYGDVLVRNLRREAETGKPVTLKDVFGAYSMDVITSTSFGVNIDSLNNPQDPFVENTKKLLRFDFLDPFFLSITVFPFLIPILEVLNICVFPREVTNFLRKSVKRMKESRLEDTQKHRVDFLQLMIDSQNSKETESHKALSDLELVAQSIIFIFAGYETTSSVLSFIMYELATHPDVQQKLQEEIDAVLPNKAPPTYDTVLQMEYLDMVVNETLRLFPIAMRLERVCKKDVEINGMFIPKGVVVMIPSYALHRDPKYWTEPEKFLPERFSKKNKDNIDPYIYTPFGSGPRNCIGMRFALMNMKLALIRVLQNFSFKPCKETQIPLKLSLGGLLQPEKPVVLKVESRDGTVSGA
Sequence of Cytochrome P450 2D6 (P10635 whole entry): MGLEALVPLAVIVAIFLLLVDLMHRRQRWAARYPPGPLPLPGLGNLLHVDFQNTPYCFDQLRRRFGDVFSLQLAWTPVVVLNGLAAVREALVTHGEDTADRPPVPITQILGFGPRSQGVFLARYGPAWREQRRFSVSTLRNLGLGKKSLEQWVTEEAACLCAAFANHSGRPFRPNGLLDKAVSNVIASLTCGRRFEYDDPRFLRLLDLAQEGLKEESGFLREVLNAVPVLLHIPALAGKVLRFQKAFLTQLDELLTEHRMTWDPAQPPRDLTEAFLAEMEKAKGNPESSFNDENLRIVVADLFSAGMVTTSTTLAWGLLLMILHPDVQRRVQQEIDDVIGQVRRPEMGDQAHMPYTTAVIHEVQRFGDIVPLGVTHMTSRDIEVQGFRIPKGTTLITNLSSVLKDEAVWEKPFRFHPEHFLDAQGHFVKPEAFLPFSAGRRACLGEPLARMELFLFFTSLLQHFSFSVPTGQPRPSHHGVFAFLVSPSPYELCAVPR

With `O=C(N[C@H]1c2ccccc2OC[C@H]1O)[C@H](Cc1ccccc1)C[C@H](O)CN1CCN(Cc2ccc(-c3ccncc3)o2)C[C@H]1C(=O)NCC(F)(F)F`, the pIC50 was 10.10 in data set [1]; 6.49 against Cytochrome P450 3A4; 6.28 at Cytochrome P450 2D6; 9.22 in [8]; 5.26 against Cytochrome P450 2C9; 9.10 in [12]. The pIC50 in [14] was 8.89. The AUC in data set [2] turned out to be 2.6 µM·h. Besides, the IC95 in the data set on MT4 [3] is 31 nM; in the data set on MT4 [6], 15 nM; in the data set with MT4 [7], not above 8 nM; in the data set with MT4 [10], 31 nM. Besides, the bioavailability in [4] was determined as 55%. In data set [5], this molecule yielded a CLint scaled of 133 mL/min/kg. The molecule further came in with a Cmax in data set [9] of 5.3 µM. In [11], the CL/F is 24.5 mL/min/kg. The half-life in data set [13] was 60 min.
With `O=C(N[C@H]1c2ccccc2OC[C@H]1O)[C@H](Cc1ccccc1)C[C@H](O)CN1CCN(Cc2ccc(-c3ccccn3)o2)C[C@H]1C(=O)NCC(F)(F)F`, the IC95 in the data set with MT4 [3] was 15 nM; in the data set on MT4 [6], 31 nM; in the data set with MT4 [7] it was not above 8 nM; in the data set with MT4 [10], 15 nM. The same molecule displayed an AUC in the data set with Canis familiaris [15] of 0.4 µM·h. The pIC50 was 5.28 against Cytochrome P450 3A4; 4.53 against Cytochrome P450 2D6; 9.30 in data set [8]; less than 4.52 on Cytochrome P450 2C9; 9.40 in data set [12]; 9.15 in [14]. For the same molecule, the bioavailability in data set [16] worked out at 4%. For the same molecule, the CLint scaled in data set [5] worked out at 655 mL/min/kg. For the same molecule, in data set [17], the half-life was 50 min. In data set [18], this molecule showed a Cmax of 0.9 µM. This molecule also displayed a Clp in the data set with Canis familiaris [19] of 33.5 mL/min/kg.
For `CC(C)(c1ccc(-c2ccncc2)o1)N1CCN(C[C@@H](O)C[C@@H](Cc2ccccc2)C(=O)N[C@H]2c3ccccc3OC[C@H]2O)[C@H](C(=O)NCC(F)(F)F)C1`, the pIC50 in data set [1] was 10.30; against Cytochrome P450 3A4, 8.00; on Cytochrome P450 2D6, 6.44; in data set [8] it was 9.52; at Cytochrome P450 2C9, 6.39; in [12], 10.00. In [14], this molecule had a pIC50 of 8.92. In addition, the AUC with Canis familiaris [20] turned out to be 11.3 µM·h; in [24], 9.9 µM·h. For the same molecule, the figures for the IC95 with MT4 [3] and in the data set on MT4 [7] were 12 nM and not above 8 nM, respectively. The figures for the bioavailability in [21] and in data set [26] were 100% and 90%, respectively. Also, the figures for the Cmax in data set [22] and in [25] were 4.4 µM and 7.3 µM, respectively. For the same molecule, the half-life in data set [23] was found to be 91 min; in data set [13], 70 min. In addition, in data set [5], the CLint scaled came to 19 mL/min/kg. Also, the CL/F in [27] was 20.4 mL/min/kg. The molecule also came in with a Clp in the data set with Canis familiaris [28] of 22.5 mL/min/kg.
Regarding `O=C(N[C@H]1c2ccccc2OC[C@H]1O)[C@H](Cc1ccccc1)C[C@H](O)CN1CCN(Cc2ccc(-c3cccnc3)o2)C[C@H]1C(=O)NCC(F)(F)F`, the pIC50 in [1] was 10.52; against Cytochrome P450 3A4, 6.36; against Cytochrome P450 2D6 it was 5.19; in data set [8], 9.52; against Cytochrome P450 2C9, less than 4.52; in data set [14], 9.15. The same molecule had an AUC in the data set on Canis familiaris [20] of 0.1 µM·h. Moreover, the bioavailability in [4] was 2%. In addition, the IC95 in the data set on MT4 [29] is 15 nM; with MT4 [6] it was 15 nM; in the data set on MT4 [7], not above 8 nM. In addition, the CLint scaled in data set [5] turned out to be 233 mL/min/kg. In data set [9], this molecule showed a Cmax of 0.2 µM. Besides, the Clp in the data set on Canis familiaris [28] worked out at 25.2 mL/min/kg. In addition, the half-life in data set [13] stood at 41 min.
In the case of `CC(C)(C)NC(=O)[C@@H]1CN(Cc2cccnc2)CCN1C[C@@H](O)C[C@@H](Cc1ccccc1)C(=O)N[C@H]1c2ccccc2C[C@H]1O.O`, the IC95 in the data set on MT4 [3] was more than 1000 nM; in the data set with MT4 [6], more than 1000 nM; with MT4 [7] it was 50 nM; in the data set on MT4 [10] it was more than 1000 nM. In data set [30], this molecule had an AUC of 12.5 µM·h. In [16], this molecule had a bioavailability of 72%. Further, the half-life in data set [17] is 28 min. In data set [31], the CL/F is 16 mL/min/kg.
For the molecule `CC(C)(c1cc2cnccc2o1)N1CCN(C[C@@H](O)C[C@@H](Cc2ccccc2)C(=O)N[C@H]2c3ccccc3OC[C@H]2O)[C@H](C(=O)NCC(F)(F)F)C1`, the IC95 was 62 nM in the data set with MT4 [3], 250 nM with MT4 [6], not above 8 nM in the data set on MT4 [7] and 62 nM in the data set on MT4 [10]. Further, the results for the pIC50 in [8], in data set [12] and in data set [14] were 8.24, 8.80 and 8.28, respectively.
